We go through 24 molecules from ChEMBL document CHEMBL4613272, “Anti-HIV-Active Nucleoside Triphosphate Prodrugs” (J Med Chem, 2020).

The nature of data set [1]: Half life in pH 7.3 phosphate buffered saline by HPLC analysis. Type of data set: physicochemical. In a few lines: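 Prodrug from 50 mM DMSO-d6 stock diluted to 1.9 mM with water/DMSO-d6. Reaction started by adding phosphate buffer (50 mM stock, pH 7.3). Products followed by analytical RP18 HPLC with TBAA or TEAA buffer/acetonitrile gradient.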
Data set [2] in a line: Selectivity index, ratio of CC50 for human CEM cells to EC50 for HIV1 HE infected in human CEM/0 cells. As to conditions: CEM cells (CC50) and HIV1 HE infected CEM/0 cells (EC50).
Data set [3] relates to Human immunodeficiency virus 2. Description: Antiviral activity against HIV2 ROD infected in thymidine kinase-deficient human CEM cells assessed as inhibition of virus-induced giant cell formation measured after 4 to 5 days by microscopic analysis. As to conditions: Human immunodeficiency virus 2, ISOLATE ROD, CCRF-CEM.
The nature of data set [4]: Cytotoxicity against human CEM cells assessed as reduction in cell proliferation. Type of data set: cell-based. As to conditions: CEM cells (CCRF-CEM). In a few lines: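 CC50 is the compound concentration inhibiting CEM CD4+ T-cell proliferation by 50%. Mean ± SD of n=2-3 independent experiments.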
In data set [5] the test system is Human immunodeficiency virus 2. As to the kind of experiment: Antiviral activity against HIV2 ROD infected in human CEM/0 cells assessed as inhibition of virus-induced giant cell formation measured after 4 to 5 days by microscopic analysis. To be noted: Human immunodeficiency virus 2, ISOLATE ROD, CCRF-CEM.
The test system of data set [6] is Human immunodeficiency virus 1. Description: Antiviral activity against HIV1 HE infected in human CEM/0 cells assessed as inhibition of virus-induced giant cell formation measured after 4 to 5 days by microscopic analysis. To be noted: Human immunodeficiency virus 1, HE, CCRF-CEM.

As to `CCCCCCCCCCCCCCCCOC(=O)Oc1ccc(COP(=O)(OCc2ccc(OC(=O)CCCCCC)cc2)OP(=O)(O)OP(=O)(O)OC[C@@H]2C=C[C@H](n3cc(C)c(=O)[nH]c3=O)O2)cc1.N.N` (stereo partly specified), the half-life (commonly the time in which the quantity being followed falls by half) in data set [1] was 89 h.

Turning to `CCCCCCCCCCCCOC(=O)Oc1ccc(COP(=O)(OCc2ccc(OC(=O)C(C)C)cc2)OP(=O)(O)OP(=O)(O)OC[C@@H]2C=C[C@H](n3cc(C)c(=O)[nH]c3=O)O2)cc1.N.N` (stereo partly specified), in data set [1], the half-life was 70 h.

`CCCCCCCCCCCCCCCCCCOC(=O)Oc1ccc(COP(=O)(OCc2ccc(OC(=O)OCCCC)cc2)OP(=O)(O)OP(=O)(O)OC[C@@H]2C=C[C@H](n3cc(C)c(=O)[nH]c3=O)O2)cc1.N.N` (stereo partly specified) gave a half-life in data set [1] of 111 h.

For `Cc1cn([C@H]2C=C[C@@H](CO)O2)c(=O)[nH]c1=O` [STAVUDINE], the selectivity ratio in data set [2] was greater than 116. In addition, the EC50 (commonly the midpoint of the concentration-response curve) in data set [3] was 31000 nM. Further, the CC50 (usually the concentration that lowers cell viability or growth by half) in data set [4] is greater than 50000 nM.

Turning to `CCCCCCCCCCCC(=O)Oc1ccc(COP(=O)(O)OP(=O)(O)OP(=O)(O)OC[C@@H]2C=C[C@H](n3cc(C)c(=O)[nH]c3=O)O2)cc1.N.N.N`, in data set [1], the half-life was 460 h.

For the molecule `CCCCCCCCCCCCOC(=O)Oc1ccc(COP(=O)(OCCC#N)OP(=O)(O)OP(=O)(O)OC[C@@H]2C=C[C@H](n3cc(C)c(=O)[nH]c3=O)O2)cc1.N.N` (stereo partly specified), the selectivity ratio in data set [2] was greater than 212. Further, the EC50 stood at 230 nM in data set [5], 2480 nM in data set [3] and 470 nM in data set [6]. Further, in data set [4], the CC50 is greater than 100000 nM. Also, the half-life in data set [1] was 30 h.

For the molecule `CCCCCCCCCCCOC(=O)Oc1ccc(COP(=O)(OCc2ccc(OC(=O)CC)cc2)OP(=O)(O)OP(=O)(O)OC[C@@H]2C=C[C@H](n3cc(C)c(=O)[nH]c3=O)O2)cc1.N.N` (stereo partly specified), the half-life in data set [1] was 52 h.

With `CCCCCCCCCCCCOC(=O)Oc1ccc(COP(=O)(O)OP(=O)(O)OP(=O)(O)OC[C@@H]2C=C[C@H](n3cc(C)c(=O)[nH]c3=O)O2)cc1.N.N.N`, the selectivity ratio in data set [2] is greater than 303. Further, the EC50 in data set [5] is 250 nM; in data set [3], 1980 nM; in data set [6], 330 nM. Further, the CC50 in data set [4] is greater than 100000 nM. The molecule further had a half-life in data set [1] of 625 h.

In the case of `CCCCCCCCCCCCCCCOC(=O)Oc1ccc(COP(=O)(OCc2ccc(OC(=O)CCCC)cc2)OP(=O)(O)OP(=O)(O)OC[C@@H]2C=C[C@H](n3cc(C)c(=O)[nH]c3=O)O2)cc1.N.N` (stereo partly specified), the half-life in data set [1] is 74 h.

As to `CCCCCCCCCCCCCCCCOC(=O)Oc1ccc(COP(=O)(OCCC#N)OP(=O)(O)OP(=O)(O)OC[C@@H]2C=C[C@H](n3cc(C)c(=O)[nH]c3=O)O2)cc1.N.N` (stereo partly specified), in data set [2], the selectivity ratio is 100. For the same molecule, the EC50 stood at 300 nM in data set [5], 3260 nM in data set [3] and 530 nM in data set [6]. Besides, in data set [4], the CC50 was determined as 53000 nM. Further, in data set [1], the half-life was 56 h.

As for `CCCCCCCCCCCCCCCCOC(=O)Oc1ccc(COP(=O)(OCc2ccc(OC(=O)CCCCCCCCC)cc2)OP(=O)(O)OP(=O)(O)OC[C@@H]2C=C[C@H](n3cc(C)c(=O)[nH]c3=O)O2)cc1.N.N` (stereo partly specified), the selectivity ratio in data set [2] worked out at 100. The EC50 in data set [5] is 78 nM; in data set [3], 240 nM; in data set [6], 160 nM. In data set [4], the CC50 was determined as 16000 nM. In data set [1], the half-life was 85 h.

`CCCCCCCCCCCCCCCCOC(=O)Oc1ccc(COP(=O)(OCc2ccc(OC(=O)CC(C)C)cc2)OP(=O)(O)OP(=O)(O)OC[C@@H]2C=C[C@H](n3cc(C)c(=O)[nH]c3=O)O2)cc1.N.N` (stereo partly specified) had a half-life in data set [1] of 77 h.

For the molecule `CCCCCCCCCCCCCCCCOC(=O)Oc1ccc(COP(=O)(O)OP(=O)(O)OP(=O)(O)OC[C@@H]2C=C[C@H](n3cc(C)c(=O)[nH]c3=O)O2)cc1.N.N.N`, the selectivity ratio in data set [2] amounted to 122. For the same molecule, the EC50 in data set [5] is 290 nM; in data set [3] it was 1460 nM; in data set [6], 500 nM. In addition, the CC50 in data set [4] stood at 61000 nM. In addition, the half-life in data set [1] is greater than 1600 h.

Take `CCCCCCCCCCCCCCCCCCOC(=O)Oc1ccc(COP(=O)(OCc2ccc(OC(=O)CCCC)cc2)OP(=O)(O)OP(=O)(O)OC[C@@H]2C=C[C@H](n3cc(C)c(=O)[nH]c3=O)O2)cc1.N.N` (stereo partly specified): the selectivity ratio in data set [2] was found to be 1050. Besides, the results for the EC50 in data set [5], in data set [3] and in data set [6] were 25 nM, 560 nM and 55 nM, respectively. Besides, in data set [4], the CC50 is 58000 nM. The half-life in data set [1] is 74 h.

In data set [1], `CCCCCCCCCCCCOC(=O)Oc1ccc(COP(=O)(OCc2ccc(OC(=O)CCC)cc2)OP(=O)(O)OP(=O)(O)OC[C@@H]2C=C[C@H](n3cc(C)c(=O)[nH]c3=O)O2)cc1.N.N` (stereo partly specified) showed a half-life of 75 h.

`CCCCCCCCCOC(=O)Oc1ccc(COP(=O)(OCc2ccc(OC(=O)OCCCCCCCCC)cc2)OP(=O)(O)OP(=O)(O)OC[C@@H]2C=C[C@H](n3cc(C)c(=O)[nH]c3=O)O2)cc1.N.N`: the selectivity ratio in data set [2] is 100. In addition, the EC50 in data set [5] was 90 nM; in data set [3], 230 nM; in data set [6] it was 340 nM. Besides, the CC50 in data set [4] is 34000 nM. Moreover, in data set [1], the half-life is 101 h.

As for `CCCCCCCCCCCCCCOC(=O)Oc1ccc(COP(=O)(OCc2ccc(OC(=O)CCCC)cc2)OP(=O)(O)OP(=O)(O)OC[C@@H]2C=C[C@H](n3cc(C)c(=O)[nH]c3=O)O2)cc1.N.N` (stereo partly specified), the half-life in data set [1] is 69 h.

With `CCCCCCCCCOC(=O)Oc1ccc(COP(=O)(OCc2ccc(OC(=O)CCCCCCCCC)cc2)OP(=O)(O)OP(=O)(O)OC[C@@H]2C=C[C@H](n3cc(C)c(=O)[nH]c3=O)O2)cc1.N.N` (stereo partly specified), the selectivity ratio in data set [2] was 336. For the same molecule, the EC50 in data set [5] was 90 nM; in data set [3] it was 150 nM; in data set [6], 110 nM. Moreover, in data set [4], the CC50 came to 37000 nM. Moreover, the half-life in data set [1] is 81 h.

For `CCCCCCCCCOC(=O)Oc1ccc(COP(=O)(OCc2ccc(OC(=O)CC)cc2)OP(=O)(O)OP(=O)(O)OC[C@@H]2C=C[C@H](n3cc(C)c(=O)[nH]c3=O)O2)cc1.N.N` (stereo partly specified), the selectivity ratio in data set [2] came out at 1150. Moreover, the EC50 in data set [5] was determined as 40 nM; in data set [3], 1760 nM; in data set [6], 73 nM. For the same molecule, the CC50 in data set [4] worked out at 84000 nM. Moreover, in data set [1], the half-life is 25 h.

`Cc1cn([C@H]2C=C[C@@H](COP(=O)(O)OP(=O)(O)OP(=O)(O)O)O2)c(=O)[nH]c1=O` [STAVUDINE TRIPHOSPHATE] had a half-life in data set [1] greater than 500 h.

Regarding `CCCCCCCCCCOC(=O)Oc1ccc(COP(=O)(OCc2ccc(OC(=O)CC)cc2)OP(=O)(O)OP(=O)(O)OC[C@@H]2C=C[C@H](n3cc(C)c(=O)[nH]c3=O)O2)cc1.N.N` (stereo partly specified), the half-life in data set [1] was 34 h.

In the case of `CCCCCCCCCCCCCCOC(=O)Oc1ccc(COP(=O)(OCc2ccc(OC(=O)CC)cc2)OP(=O)(O)OP(=O)(O)OC[C@@H]2C=C[C@H](n3cc(C)c(=O)[nH]c3=O)O2)cc1.N.N` (stereo partly specified), the half-life in data set [1] was 74 h. Against the preceding molecule, the half-life is about 2.2-fold higher.

As for `CCCCCCCCCCCCCCCCOC(=O)Oc1ccc(COP(=O)(OCc2ccc(OC(C)=O)cc2)OP(=O)(O)OP(=O)(O)OC[C@@H]2C=C[C@H](n3cc(C)c(=O)[nH]c3=O)O2)cc1.N.N` (stereo partly specified), in data set [1], the half-life was 81 h. This half-life and that of the molecule before are within 1.5-fold of each other.

In turn, `CCCCCCOC(=O)Oc1ccc(COP(=O)(O)OP(=O)(O)OP(=O)(O)OC[C@@H]2C=C[C@H](n3cc(C)c(=O)[nH]c3=O)O2)cc1.N.N.N` showed a half-life in data set [1] of 544 h.
